In paper PMC5812400 (ESMO Open, 2018):
Values joined by “and” are separate entries in the source; they are usually repeats but may differ in a detail not shown here. Identical values can stand only once.

Legend:
[1] = tested on: adult patients with advanced non-haematological malignancies; assay: DLT and MTD/RP2D determination, phase I dose escalation of milled TAK-228; assay type: in vivo, human; conditions: for Maximum tolerated dose (MTD) / Recommended phase II dose (RP2D): milled
In short: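 Open-label dose escalation at four US sites with milled oral capsules, fasted, in 28-day cycles. Arms: QD days 1–28 (start 4 mg); QD days 2–4, 9–11, 16–18, 23–25 (start 6 mg) with IV taxane 80 mg/m2 on days 1, 8 and 15, ~24 h before dosing; QW days 1, 8, 15, 22 (start 20 mg). DLT: drug-related AE preventing further escalation. MTD: dose giving ≤1 DLT in cycle 1. DLT-evaluable: ≥75% of planned cycle 1 doses, or stopped earlier for a drug-related AE.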

[2] = Plasma PK of TAK-228 4 mg in single-agent QD PK run-in; assay type: in vivo, human; conditions: for AUC(0-inf) / Cmax: geometric mean (%CV)
In short: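 Run-in ≤14 days before cycle 1. Three visits ≥48 h apart, each a 4 mg oral dose: unmilled fasted, milled after high-fat breakfast, milled fasted. No proton pump inhibitor within 5 days or H2 antagonist within 24 h. LC-MS/MS validated over 1–1000 ng/mL. ANOVA on log Cmax and AUC (treatment fixed, patient random); geometric mean ratios with 90% CI.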

[3] = Plasma PK of milled TAK-228 in TAK-228+P and TAK-228 QW arms, LC-MS/MS; assay type: in vivo, human; conditions: for Cmax / Tmax / AUC(0-t) / AUC(0-inf) / Vd/F / half-life: human, plasma, oral
In short: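 Milled capsules given fasted. Combination arm sampled on cycle 1 day 2, the first dosing day, ~24 h after IV taxane 80 mg/m2; QW arm sampled on cycle 1 day 1. LC-MS/MS validated over 1–1000 ng/mL. PK parameters summarised descriptively (geometric/arithmetic means, medians, CV).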

[4] = tested on: advanced non-haematological malignancies; assay: Tumour response; assay type: in vivo, human
In short: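 Response assessed by RECIST 1.1 on contrast CT or MRI of chest, abdomen and pelvis; bone scans allowed for bone metastases. Same modality kept per patient. Baseline scan within 4 weeks before first dose, then cycle 3 day 1 and every two cycles until end of study or discontinuation. ORR = CR+PR; clinical benefit = CR+PR+SD, and CR+PR+SD ≥6 months.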

[5] = tested on: patients with haematological malignancies or advanced solid tumours; conditions: unmilled TAK-228, haematological malignancies; ref 7 11; cited from earlier work
[6] = human, plasma, oral, 4 mg, 4 mg milled, fed (high-fat breakfast)

In the case of `CC(C)n1nc(-c2ccc3oc(N)nc3c2)c2c(N)ncnc21` [TAK-228, Sapanisertib], the “Patients with DLT” value ([1]; QD 3 mg, 10 patients, grade 3 thrombocytopaenia) is reported as “one patient experienced a DLT”, the “DLT-evaluable patients with at least one DLT” value ([1]; QD 4 mg) is reported as 3/6 and the “Patients with DLT” value ([1]; QW 20 mg) is reported as “none of the six patients”. The “Patients with DLT” value ([1]; QW 30 mg, cohort expanded to 12 patients, grade 3 adverse drug reaction) was 1 patient, the “Patients with DLT” value ([1]; QW 30 mg, initial six DLT-evaluable patients) was “none experiencing DLTs” and the “Maximum tolerated dose (MTD)” value ([1]; QD 3 days/week in combination with paclitaxel 80 mg/m^2) was 6 mg. For the same molecule, the “Recommended phase II dose (RP2D)” value ([1]; in combination with paclitaxel 80 mg/m^2) was 4 mg, the “Maximum tolerated dose (MTD)” value ([1]; single-agent QD) was 3 mg and the “Recommended phase II dose (RP2D)” value ([1]; single-agent QD) was 3 mg. For the same molecule, the “Maximum tolerated dose (MTD)” value ([1]; single-agent QW) was 30 mg, the “Recommended phase II dose (RP2D)” value ([1]; single-agent QW) was 30 mg and the AUC(0-inf) ([2]; human, plasma, oral, 4 mg, 4 mg milled, fasted) was 369 ng·h/mL. The AUC(0-inf) [2, 6] was 383 ng·h/mL, the Cmax [2, 6] was 21.6 ng/mL and the Cmax ([2]; human, plasma, oral, 4 mg, 4 mg unmilled, fasted) was 34 ng/mL. For the same molecule, the Tmax ([2]; human, plasma, oral, 4 mg, Tmax, median (range), 4 mg milled, fed (high-fat breakfast)) was 6 h, the “Reduction in geometric mean Cmax, fed versus fasted” value ([2]; milled 4 mg, high-fat breakfast vs empty stomach) was ~ 40% and 40% and the “CL/F, geometric mean (CV)” value ([3]; QW 20 mg (n=7)) was 15.1 (46) L/hour. The “CL/F, geometric mean (CV)” value ([3]; QW 30 mg (n=13)) was 18.3 (63) L/hour, the “Effect of paclitaxel administered 24 hours before TAK-228 on TAK-228 PK” value ([3]; combination arm vs QD arm (4 mg, milled, fasted)) was “no clinically meaningful effects” and the Cmax ([3]; 4 mg) was 28.5 ng/mL. It also gave a Tmax ([3]; 4 mg) of 2.2 h, an AUC(0-t) ([3]; 6 mg) of 244 ng·h/mL and an AUC(0-inf) ([3]; 20 mg) of 1330 ng·h/mL. For the same molecule, the AUC(0-t) ([3]; 20 mg) was 1240 ng·h/mL, the Cmax ([3]; 20 mg) was 209 ng/mL and the Vd/F ([3]; 20 mg) was 125 L. It also gave a half-life ([3]; 20 mg) of 6.1 h, an AUC(0-inf) ([3]; 30 mg) of 1640 ng·h/mL and an AUC(0-t) ([3]; 30 mg) of 1530 ng·h/mL. It also gave a Cmax ([3]; 30 mg) of 235 ng/mL, a Tmax ([3]; 30 mg) of 1 h and a Vd/F ([3]; 30 mg) of 155 L. The half-life ([3]; 30 mg) was 6 h, the “Best overall response: CR” value ([4]; QD 3 mg (n=11)) was 0 n (%) and the “Best overall response: PD” value ([4]; QD 3 mg (n=11)) was 3 (27) n (%). The “Best overall response: PR” value ([4]; QD 3 mg (n=11)) was 1 (9) n (%), the “Best overall response: SD (<6 months)” value ([4]; QD 3 mg (n=11)) was 3 (27) n (%) and the “Best overall response: SD (≥6 months)” value ([4]; QD 3 mg (n=11)) was 3 (27) n (%). For the same molecule, the “Clinical benefit rate CR+PR + SD” value ([4]; QD 3 mg (n=11)) was 7 (64) n (%), the “Clinical benefit rate CR+PR + SD ≥6 months” value ([4]; QD 3 mg (n=11)) was 4 (36) n (%) and the “Objective response rate (CR+PR)” value ([4]; QD 3 mg (n=11)) was 1 (9) n (%). The “Best overall response: CR” value ([4]; QD 4 mg (n=6)) was 0 n (%), the “Best overall response: PD” value ([4]; QD 4 mg (n=6)) was 3 (50) n (%) and the “Best overall response: PR” value ([4]; QD 4 mg (n=6)) was 1 (17) n (%). For the same molecule, the “Best overall response: SD (<6 months)” value ([4]; QD 4 mg (n=6)) was 0 n (%), the “Best overall response: SD (≥6 months)” value ([4]; QD 4 mg (n=6)) was 1 (17) n (%) and the “Clinical benefit rate CR+PR + SD” value ([4]; QD 4 mg (n=6)) was 2 (33) n (%). The “Clinical benefit rate CR+PR + SD ≥6 months” value ([4]; QD 4 mg (n=6)) was 2 (33) n (%), the “Objective response rate (CR+PR)” value ([4]; QD 4 mg (n=6)) was 1 (17) n (%) and the “Best overall response: CR” value ([4]; QD Total (n=17)) was 0 n (%). For the same molecule, the “Best overall response: PD” value ([4]; QD Total (n=17)) was 6 (35) n (%), the “Best overall response: PR” value ([4]; QD Total (n=17)) was 2 (12) n (%) and the “Best overall response: SD (<6 months)” value ([4]; QD Total (n=17)) was 3 (18) n (%). For the same molecule, the “Best overall response: SD (≥6 months)” value ([4]; QD Total (n=17)) was 4 (24) n (%), the “Clinical benefit rate CR+PR + SD” value ([4]; QD Total (n=17)) was 9 (53) n (%) and the “Clinical benefit rate CR+PR + SD ≥6 months” value ([4]; QD Total (n=17)) was 6 (35) n (%). For the same molecule, the “Objective response rate (CR+PR)” value ([4]; QD Total (n=17)) was 2 (12) n (%), the “Objective response rate (ORR)” value ([4]; QD arm) was 12% and the “Overall clinical benefit rate (CR+PR + SD)” value ([4]; QD arm (9/17 patients)) was 52.9%. For the same molecule, the “Best overall response: CR” value ([4]; QW 20 mg (n=7)) was 0 n (%), the “Best overall response: PD” value ([4]; QW 20 mg (n=7)) was 3 (43) n (%) and the “Best overall response: PR” value ([4]; QW 20 mg (n=7)) was 0 n (%). The “Best overall response: SD (<6 months)” value ([4]; QW 20 mg (n=7)) was 3 (43) n (%), the “Best overall response: SD (≥6 months)” value ([4]; QW 20 mg (n=7)) was 0 n (%) and the “Clinical benefit rate CR+PR + SD” value ([4]; QW 20 mg (n=7)) was 3 (43) n (%). The “Clinical benefit rate CR+PR + SD ≥6 months” value ([4]; QW 20 mg (n=7)) was 0 n (%), the “Objective response rate (CR+PR)” value ([4]; QW 20 mg (n=7)) was 0 n (%) and the “Best overall response: CR” value ([4]; QW 30 mg (n=13)) was 0 n (%). The “Best overall response: PD” value ([4]; QW 30 mg (n=13)) was 3 (23) n (%), the “Best overall response: PR” value ([4]; QW 30 mg (n=13)) was 0 n (%) and the “Best overall response: SD (<6 months)” value ([4]; QW 30 mg (n=13)) was 5 (39) n (%). The “Best overall response: SD (≥6 months)” value ([4]; QW 30 mg (n=13)) was 1 (8) n (%), the “Clinical benefit rate CR+PR + SD” value ([4]; QW 30 mg (n=13)) was 6 (46) n (%) and the “Clinical benefit rate CR+PR + SD ≥6 months” value ([4]; QW 30 mg (n=13)) was 1 (8) n (%). For the same molecule, the “Objective response rate (CR+PR)” value ([4]; QW 30 mg (n=13)) was 0 n (%), the “Best overall response: CR” value ([4]; QW Total (n=20)) was 0 n (%) and the “Best overall response: PD” value ([4]; QW Total (n=20)) was 6 (30) n (%). The “Best overall response: PR” value ([4]; QW Total (n=20)) was 0 n (%), the “Best overall response: SD (<6 months)” value ([4]; QW Total (n=20)) was 8 (40) n (%) and the “Best overall response: SD (≥6 months)” value ([4]; QW Total (n=20)) was 1 (5) n (%). The “Clinical benefit rate CR+PR + SD” value ([4]; QW Total (n=20)) was 9 (45) n (%), the “Clinical benefit rate CR+PR + SD ≥6 months” value ([4]; QW Total (n=20)) was 1 (5) n (%) and the “Objective response rate (CR+PR)” value ([4]; QW Total (n=20)) was 0 n (%). The “Objective response rate (ORR)” value ([4]; QW arm) was 0%, the “Overall clinical benefit rate (CR+PR + SD)” value ([4]; QW arm (9/20 patients)) was 45% and the “Incidence of grade ≥3 drug-related AEs” value [5] was 31%.
